Screens deposited in PubChem by several laboratories.
MT1-MMP act inh = MT1-MMP (human) activation inhibition. HT1080 RFP-PRO-GFP cells, GFP/RFP ratio fluorescence, overnight; percent of plate control window, DMSO zero. AID 651647. GFP/RFP ratio change, % at 20 µM. 0.061% of 360,000 active. P50281;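 active means GFP/RFP ratio change of at least 30% with cell ATP level not reduced by more than half and red fluorescence within 50% of control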
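system = RFP-PRO-GFP reporter HT1080 cells | dosing = 20 µM single dose, 1% DMSO | timing = overnight cell settling, then overnight compound exposure, 37 °C, 5% CO2 | read-out basis = GFP/RFP fluorescence ratio | controls = DMSO and RFP-L50D-GFP cell wells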
p-CIP stab down = compounds decreasing mouse p/CIP protein stability; F442A p/CIP-EGFP cells, EGFP fluorescence, 16 h; Q05BA5; decrease of EGFP signal, % at 10 µM; 0.01% of 290,000 active;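 active means EGFP signal decrease of at least 30% at 10 µM or well 3 SD below plate mean, unless failing retest; inactive means the rest, including hits failing retest or dose response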
SKN-1 inh = inhibitors of C. elegans SKN-1; C. elegans VP596 Pgst-4::GFP/RFP ratio, acrylamide-induced, 24 h; inhibition, % at 21.8 µM; 0.49% of 360,000 active;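 active means interference check ratio from 0.5 to 1.5 plus GFP to RFP signal ratio inhibition reaching or exceeding a fixed threshold, cut at about 30% in these data, passing the limit was not always enough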
MsrA act = bovine methionine sulfoxide reductase A activation | purified bovine MsrA, absorbance read-out | activation, % at 10.6 µM | 0.3% of 360,000 active | AID 602163; in the data active means activation above about 7.5%;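 further: 0% = vehicle and 100% = reference activator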
MsrA inh = inhibitors of bovine MsrA | purified bovine MsrA, absorbance read-out | inhibition, % at 15.5 µM | 0.75% of 360,000 active | AID 651718;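 further: 0% = vehicle wells with enzyme and 100% = reference inhibitor wells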
MsrA inh confirm = bovine MsrA inhibition, confirmed; shares compounds with MsrA inh; purified bovine MsrA, absorbance read-out; inhibition, % at 15.5 µM; 41% of 2,300 active;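 further: coupled to thioredoxin reductase with NADPH and selenocystamine and DMSO as substrate; 0% = vehicle only and 100% = full effect of reference inhibitor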
Starred values were filed as active, the others as inactive; x = no result shown. Rows were chosen to be rich in hits. Some 1.6% of all compounds tested hit in one or more screens of this group. Unless noted, no stated cut-off is given here; in the data, active means inhibition above about 4.5%; inactive means the rest.

SMILES	MT1-MMP act inh	p-CIP stab down	SKN-1 inh	MsrA act	MsrA inh	MsrA inh confirm
COc1ccc(/C=N/N=C2/NC(=O)C(CC(=O)O)S2)cc1OCc1ccc(Cl)cc1 (stereo not drawn)	0.7	-0.8	-4.6	-10.4	7.3*	5.9*
COc1ccc(N2CC(C(=O)N/N=C/c3cc([N+](=O)[O-])ccc3O)CC2=O)cc1 (stereo not drawn)	1.9	8.0	10.9	-4.0	5.2*	3.2
COC(=O)C1=C(C)NC(=O)NC1c1ccc(OC)c(OC)c1 (stereo not drawn)	1.8	x	-6.1	-4.2	0.1	x
COc1cc(C(=O)NN=Cc2ccc(N(C)C)cc2)cc(OC)c1OC	21.4	x	-8.0	-5.0	5.1*	5.1*
S=C(N/N=C/c1ccc2ncccc2c1)Nc1cccnc1	5.0	-6.3	-8.9	2.8	7.2*	3.8
COc1ccccc1CCn1cnc(-c2cccc(Br)c2)c1CC(C)C	x	x	x	x	1.8	x
Cc1ccc(/C=C(\C#N)C(=O)Nc2c(C)cccc2C)s1	-14.3	-6.8	29.1	-4.3	7.1*	6.1*
CCCC[n+]1ccc(-c2nc3ccc([N+](=O)[O-])cc3[nH]2)cc1	7.4	-19.4	13.3	0.0	4.8*	3.8
N/C(=N\N=C\c1cccc(O)c1)c1nonc1N	0.1	-2.3	2.2	-2.4	6.0*	3.5
Cc1c(O)ccc(C(=O)CN2C(=O)c3ccccc3C2=O)c1O	-2.1	1.3	-31.4	-4.1	5.7*	4.2
O=C(NCc1ccco1)Nc1c(Cl)cc(Cl)cc1Cl	x	x	x	x	-0.9	x
O=Nc1c(O)[nH]c2ccc(F)cc12	-2.9	-4.4	-10.2	-11.3	1.0	x
CC(/C=C/c1ccccc1)=N\NC(N)=S	8.2	-7.1	1.1	-5.4	6.0*	3.6
O=C1CCC(=O)N1c1nc2nc(-c3ccccc3)cc(-c3ccccc3)n2n1	5.3	-10.3	1.2	-8.1	4.7*	1.9
CCOc1cc2c(cc1C=O)OC(C)C2 (stereo not drawn)	7.1	-9.6	-2.1	-3.2	4.8*	2.5
Oc1ccc(/C=N/Nc2nccnc2Cl)c(O)c1	-5.6	0.5	5.1	-8.2	5.1*	4.2
O=[N+]([O-])c1cnc(Nc2ccc(Cl)cn2)c([N+](=O)[O-])c1	5.5	-17.6	10.9	1.6	6.1*	8.0*
O=c1c2ccccc2nnn1Cc1ccco1	x	x	x	x	0.7	x
CCN(CC)c1ccc(/C=N/NC(=O)Cc2nnc(NC(=O)Nc3ccccc3)s2)cc1	-7.9	8.0	31.4	-7.8	5.5*	3.6
CCN(CC)c1ccc(/C=N/NC(=O)CC(C)C)cc1	0.4	-4.3	2.4	-3.0	5.6*	3.1
O=C(N/N=C/c1ccc[nH]1)c1c[nH]c2ccccc12	x	-1.3	-3.0	-12.5	5.8*	4.0
O=C(N/N=C\c1ccc(O)c([N+](=O)[O-])c1)c1ccccc1-n1cccc1	3.3	-17.9	3.8	-18.6	6.6*	3.7
CC(C)Oc1ccc(C(=O)N/N=C/c2ccc(-c3ccc(S(=O)(=O)Nc4ncccn4)cc3)o2)cc1	3.6	0.7	-0.2	-3.3	4.5	x
CC1(C)CC(=O)c2sc(NC(=O)CN3CCOCC3)nc2C1	7.2	-2.5	11.5	-2.2	1.0	x
c1ccc(Nc2nc(-c3cccnc3)cs2)nc1	-5.0	1.4	15.3	-2.9	0.7	x
SMILES	MT1-MMP act inh	p-CIP stab down	SKN-1 inh	MsrA act	MsrA inh	MsrA inh confirm
O=C(C1=C(O)C(=O)N(CCCn2ccnc2)C1c1cccc(Br)c1)c1ccco1 (stereo not drawn)	-0.4	-3.9	-19.5	-6.3	13.2*	7.8*
Cc1ccc(-n2c(=S)sc3c(=O)n(-c4ccc(F)cc4)c(SCC(=O)O)nc32)cc1C	4.3	-8.9	-1.4	-6.0	5.3*	1.9
CCOC(=O)C1=C(C(=O)OCC)C2N(Cc3ccc(C(F)(F)F)cc3)c3ccccc3[C@@]23C[C@@H](C(=O)OC)N(S(=O)(=O)c2ccc(OC)cc2)C3=N1 (stereo partly drawn)	x	x	x	x	0.2	x
COc1ccc(-c2csc3nc(C)n(-n4cccc4)c(=O)c23)cc1	0.6	8.4	24.6	-2.4	8.6*	3.5
Cc1cccc2nc(-c3ccccc3)c(-c3ccc(CN4CCC5(CC4)CNc4ccccc45)cc3)nc12	x	x	x	x	0.7	x
CCCN1C(=O)c2n[nH]c(C(C)C)c2C1c1cccc(C(F)(F)F)c1 (stereo not drawn)	x	x	x	x	-0.4	x
C(=C\c1ccco1)/c1nc2ccccc2[nH]1	-12.1	-17.5	8.8	-3.5	5.6*	4.9*
CC(C)C(C(=O)NCc1ccccc1)N1CCN(CCN2CCOCC2)CC1 (stereo not drawn)	x	x	x	x	-0.9	x
CCOCCCNC(=O)/C(C#N)=C/c1ccc(C)o1	2.6	-5.3	16.3	-4.5	7.0*	3.5
O=C(NCCC1=CCCCC1)c1coc(=O)c(Br)c1	6.7	-35.0	6.8	-6.2	2.1	x
COc1ccc(C(=O)N/C(=C\c2cccc3ccccc23)C(=O)NCCc2c[nH]c3ccccc23)cc1OC	-4.8	-10.9	28.6	-1.3	5.0*	1.1
CCOC(=O)Cc1csc(NC(=O)Cc2ccccc2)n1	0.2	-13.1	3.4	-6.9	0.6	x
COC(=O)[C@]12C[C@H](CC(=O)N3CCN(C(=O)c4ccco4)CC3)C(=O)N(CCC3=CCCCC3)C1=C[C@H](COCc1ccccc1)O[C@@H]2C	x	x	x	x	-0.2	x
O=[N+]([O-])c1ccc(CN2[C@H](COCc3ccccc3)C=CS2(=O)=O)cc1	x	x	x	x	0.9	x
N#Cc1c(-c2cccc(Cl)c2)[nH]c(=S)[nH]c1=O	1.9	-2.4	9.5	5.0	3.3	x
COc1cccc(C2=NCCc3cc4c(cc32)OCO4)c1OC	x	-20.5	7.5	-12.9	1.7	x
COc1cc2oc(-c3ccc(O)cc3)cc(=O)c2c(OC)c1O	-2.0	5.6	-5.4	-5.0	7.1*	3.3
Cc1c(CC(=O)N[C@@H](C)C(=O)O)c(=O)oc2cc3c(cc12)CCC(C)(C)O3	2.4	-4.6	8.1	-9.7	5.3*	3.5
O=C(C(=O)N1CCC(CNC(=O)c2cccnc2Cl)CC1)c1cc2ccccc2o1	x	x	x	x	1.4	x
COc1cc2c(c(OC)c1OC)CC(c1ccccc1)=C(c1ccccc1)CC2NC(=O)C(F)(F)F (stereo not drawn)	x	x	x	x	0.0	x
Cn1c(=O)n(C)c2cc(/C=N/N=C3/NC(=O)C(CC(=O)O)S3)ccc21 (stereo not drawn)	1.0	-14.8	-0.2	-7.8	6.2*	6.7*
O=C(N/N=C/c1ccc(O)c([N+](=O)[O-])c1)C(O)(c1ccccc1)c1ccccc1	2.2	-2.7	1.1	-4.7	6.4*	4.9*
O=C(Nc1ccccc1F)C1CCN(C(=O)NC2CCCCC2)CC1	0.2	-3.5	1.7	-3.3	-0.7	x
COC(=O)C1=C(C)N(Cc2cccc(C(F)(F)F)c2)C(=NCC2CC2)NC1c1ccc(F)cc1 (stereo not drawn)	x	x	x	x	-0.9	x
CCOc1cc(/C=N/N=C2/NC(=O)C(CC(=O)O)S2)ccc1OCc1ccc(Cl)cc1 (stereo not drawn)	0.3	-0.7	-7.4	-6.5	3.4	x
NC(=O)Cc1nc(-c2ccc([N+](=O)[O-])cc2)cs1	-0.3	8.9	8.5	-3.7	5.0*	0.9
COC(=O)/C=C1\OC(C)c2ccccc21 (stereo not drawn)	x	x	x	x	-0.3	x
C/C(=N\O)C(C)/[N+]([O-])=C/c1nc(C)c(C)n1O (stereo not drawn)	3.5	x	-16.5	-10.8	5.2*	3.8
